Results published in PMC3310199 (Journal of Medicinal Chemistry, 2012).
Entries after “also recorded” stand apart in the source; their conditions may differ. Where a SMILES comes first, the peptide text is derived from it. The star is where a group is joined. Cbz = O=C(OCc1ccccc1)*; CHN2 = [N-]=[N+]=C*

Columns and labels:
IdeS [1] = target: T1, IdeS (Streptococcus pyogenes, UniProt Q9F1R7); conditions: cited from earlier work
T1 sequence (Q9F1R7 30-339): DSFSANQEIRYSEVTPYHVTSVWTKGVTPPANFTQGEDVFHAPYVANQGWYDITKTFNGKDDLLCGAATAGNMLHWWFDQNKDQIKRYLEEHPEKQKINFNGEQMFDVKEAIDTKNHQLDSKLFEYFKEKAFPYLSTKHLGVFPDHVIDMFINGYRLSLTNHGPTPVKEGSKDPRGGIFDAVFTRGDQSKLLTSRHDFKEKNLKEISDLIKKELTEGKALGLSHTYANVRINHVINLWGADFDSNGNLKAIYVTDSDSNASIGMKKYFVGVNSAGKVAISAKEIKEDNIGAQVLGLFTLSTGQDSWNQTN

[2] = target: T2, streptococcal cysteine protease SpeB (Streptococcus pyogenes serotype M1, UniProt P0C0J1); test: SpeB activity assay; type: biochemical, S. pyogenes; conditions: SpeB 0.28 μM, 4.8 × 10^3 molar excess of peptide/analogue
T2 sequence (P0C0J1 146-398): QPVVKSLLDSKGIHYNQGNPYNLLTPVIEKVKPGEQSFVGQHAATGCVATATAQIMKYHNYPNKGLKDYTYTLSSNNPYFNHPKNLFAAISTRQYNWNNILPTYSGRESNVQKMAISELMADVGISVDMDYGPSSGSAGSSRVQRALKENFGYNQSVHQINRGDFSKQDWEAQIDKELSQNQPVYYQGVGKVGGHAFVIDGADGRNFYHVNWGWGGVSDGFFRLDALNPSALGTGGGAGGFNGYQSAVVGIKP
Summary of the method: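 SpeB was purified from S. pyogenes strain 5448 culture medium by ammonium sulfate precipitation and ion exchange. It was activated with 2 mM DTT for 30 min at 37 °C, and active amount was set by E-64 active-site titration. Enzyme was preincubated 15 min at RT with test compound (stock 30 mM in 50% DMSO/phosphate pH 7.4). BPFA was then added (1 mM solution, 0.1 M phosphate pH 6) and OD405 change recorded. Triplicates.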

papain [3] = target: T3, papain (Carica papaya, UniProt P00784); test: Papain activity assay; type: biochemical; conditions: papain 0.9 μM, 4.8 × 10^3 molar excess of peptide/analogue
T3 sequence (P00784 134-345): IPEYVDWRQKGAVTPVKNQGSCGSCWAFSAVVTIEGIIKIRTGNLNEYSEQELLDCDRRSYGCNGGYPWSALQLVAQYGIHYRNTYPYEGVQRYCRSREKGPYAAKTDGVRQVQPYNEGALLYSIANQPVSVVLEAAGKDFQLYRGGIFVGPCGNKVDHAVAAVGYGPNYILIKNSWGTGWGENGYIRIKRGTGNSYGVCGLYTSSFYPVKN
Summary of the method: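 Papain was taken up in pH 6.2 phosphate buffer with EDTA and DTT. It was preincubated 10 min at RT with test compound (stock 30 mM in 50% DMSO/phosphate pH 6.2). Substrate (stock 100 mM in DMSO) was added, then 2 h at 37 °C. Reactions were stopped with glacial acetic acid and cleavage read as Abs405. Duplicates were run on two separate occasions.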

papain [4] = target: T3, papain; test: Determination of inhibition constants; type: biochemical; conditions: 5 μM papain, Nα-benzoyl-DL-arginine 4-nitroanilide 0.25-6 mM
Summary of the method: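 Initial velocities were measured with or without inhibitor at Nα-benzoyl-DL-arginine 4-nitroanilide 6, 3, 1, 0.5 or 0.25 mM and 5 μM papain. Ki was derived by nonlinear regression fitted to a competitive inhibition model.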

IdeS [5] = target: T1, IdeS; type: biochemical; conditions: for inhibitory activity toward IdeS (Figure 4): IdeS 0.8 μM, 4.8 × 10^3 molar excess of peptide/analogue, IgG1 substrate
Summary of the method: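 Recombinant His-Trx-IdeS was expressed in E. coli BL21, the tag removed with TEV protease, and purified by Ni2+-resin and size exclusion. Enzyme was preincubated with test compound (stock 30 mM in 50% DMSO/phosphate pH 7.4) 15 min at RT. Human IgG1 was added, then 20 min at 37 °C, stopped with iodoacetamide. Protein A-CM5 SPR was read at 190 s post-injection against no-enzyme controls, converted to fraction active IdeS via a standard curve. Triplicates.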

| Compound | inhibition of IdeS by known inhibitors (IdeS [1]) | inhibitory effect on SpeB activity (Figure 5A) [2] | inhibitory effect on papain activity (Figure 5B) (papain [3]) | inhibitory activity toward IdeS (Figure 4) (IdeS [5]) | also measured |
| --- | --- | --- | --- | --- | --- |
| CC(C)C[C@H](NC(=O)C1OC1C(=O)O)C(=O)NCCCCN=C(N)N (stereo in doubt) [E64, 1-[N-[(3-trans-carboxyoxirane-2-carbonyl)-L-leucyl]amino]-4-guanidinobutane] | not inhibited | – | – | – | – |
| CC(C)C[C@H](N)C(=O)NCC(=O)N1CCC[C@@H](N2CCC[C@H]2C(N)=O)C1 [(R)-LGpipP] | – | inhibited SpeB activity | most active analogue | – | – |
| CC(C)C[C@H](N)C(=O)N1CCC[C@@H](NCC(N)=O)C1 [(R)-LpipG, (−)-2-[(1-L-Leucinyl-(R)-piperidin-3-yl)amino]acetamide] | – | do not inhibit SpeB | hardly affecting papain | most potent inhibitors; also recorded: potent inhibitors of IdeS | effect on initial velocities of papain activity (papain [4]): remained unchanged |
| NC(=O)[C@@H]1CCCN1C(=O)CN[C@@H]1CCCNC1 [(R)-pipGP] | – | no inhibitory activity | even more active toward papain | most potent inhibitors; also recorded: most active inhibitors of IdeS | – |
| CC(C)C[C@H](N)C(=O)NCC(=O)N1CCC[C@H](N2CCC[C@H]2C(N)=O)C1 [(S)-LGpipP] | – | inhibited SpeB activity | – | – | – |
| CCN(CC(N)=O)[C@H]1CCCN(C(=O)[C@H](CC(C)C)NC(=O)[C@@H](N)CC(C)C)C1 [(S)-LLpipEtG] | – | clearly improved degree of inhibition | – | – | – |
| CC(C)C[C@H](N)C(=O)N1CCC[C@H](NCC(=O)N2CCC[C@H]2C(N)=O)C1 [(S)-LpipGP] | – | no inhibitory activity | even more active toward papain | most potent inhibitors; also recorded: most active inhibitors of IdeS | – |
| NC(=O)CN[C@H]1CCCNC1 [(S)-pipG, (+)-2-((S)-Piperidin-3-ylamino)acetamide] | – | do not inhibit SpeB | hardly affecting papain | most potent inhibitors; also recorded: potent inhibitors of IdeS | effect on initial velocities of papain activity (papain [4]): remained unchanged; ligand efficiency (LE) for IdeS inhibition (IdeS [5]; binding energy per atom considered): most favorable peptide analogue in the series |
| NC(=O)[C@@H]1CCCN1C(=O)CN[C@H]1CCCNC1 [(S)-pipGP] | – | – | – | most potent inhibitors | – |
| Cc1ccc(S(=O)(=O)N[C@@H](CCCCN)C(=O)CCl)cc1 [TLCK, tosyl lysyl chloromethyl ketone] | reported to inhibit IdeS | – | – | – | – |
| Cc1ccc(S(=O)(=O)N[C@@H](Cc2ccccc2)C(=O)CCl)cc1 [TPCK, tosyl phenylalanyl chloromethyl ketone] | reported to inhibit IdeS | – | – | – | – |
| CC(C)CC(NC(=O)OCc1ccccc1)C(=O)NC(C(=O)NCC(=O)C=[N+]=[N-])C(C)C (stereo not drawn) [Z-LVG CHN2, N-benzyloxycarbonyl-leucyl-valyl-glycine diazomethylketone] (Cbz-Leu-Val-Gly-CHN2; configuration not given here) | reported to inhibit IdeS | – | – | – | – |
